Assay results as given in ChEMBL document CHEMBL5674880 (PLoS One, 2018).

Assays:
SNU1 = assay: Antiproliferative activity against human SNU1 cells after 10 days; format: functional, cell-based; settings: SNU1, 240 h
G-401 = assay: Antiproliferative activity against human G-401 cells after 10 days; format: functional, cell-based; settings: G-401, 240 h
Summary of the method: (§1)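 10-day 2D proliferation screen of a broad cancer cell panel (about 240 lines, Eurofins Oncopanel). All lines were mycoplasma negative and STR verified. Compounds were dosed up to a top concentration of 10 μM or 25 μM, depending on the inhibitor. Anti-proliferative IC50 values are the average of three biological replicates.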

DU-145 = assay: Antiproliferative activity against human DU-145 cells after 10 days; format: functional, cell-based; settings: DU-145, 240 h; summary of the method: as §1
JEG-3 = assay: Antiproliferative activity against human JEG-3 cells after 10 days; format: functional, cell-based; settings: JEG-3, 240 h
Summary of the method: (§2)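 Cell lines run in the Eurofins Oncopanel broad cancer panel, all mycoplasma-negative and STR-verified. Cells were exposed to a compound concentration series in a 10-day proliferation assay, and an anti-proliferative IC50 was derived. Values are the mean of three biological replicates.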

CHP-212 = assay: Antiproliferative activity against human CHP-212 cells after 10 days; format: functional, cell-based; settings: CHP-212, 240 h
Summary of the method: (§3)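 Tested as part of a 240-line cancer cell panel (Eurofins Oncopanel); all lines were mycoplasma-negative and STR-verified. Cells were exposed to a compound concentration series in 2D culture for 10 days. The highest concentration was 10 μM or 25 μM, depending on the inhibitor. Antiproliferative IC50 was derived from the mean of three biological replicates.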

SW13 = assay: Antiproliferative activity against human SW13 cells after 10 days; format: functional, cell-based; settings: SW13, 240 h
BeWo = assay: Antiproliferative activity against human BeWo cells after 10 days; format: functional, cell-based; settings: 240 h; summary of the method: as §3
SK-UT-1 = assay: Antiproliferative activity against human SK-UT-1 cells after 10 days; format: functional, cell-based; settings: SK-UT-1, 240 h
Hs-578T = assay: Antiproliferative activity against human Hs 578T cells after 10 days; format: functional, cell-based; settings: 240 h; summary of the method: as §1
U-87 MG = assay: Antiproliferative activity against human U-87MG cells after 10 days; format: functional, cell-based, U-87MG ATCC; settings: 240 h
ST486 = assay: Antiproliferative activity against human ST486 cells after 10 days; format: functional, cell-based; settings: ST486, 240 h
[1] = Antiproliferative activity against human MT-3 cells after 10 days; format: functional, cell-based; settings: MT-3, 240 h
Summary of the method: (§4)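 Broad cancer cell line panel (Eurofins Oncopanel, about 240 lines; mycoplasma negative, STR verified) grown in 2D culture and exposed to compound in a 10-day proliferation assay. The top concentration was 10 μM for the SMYD2 inhibitor series and 25 μM for the SMYD3 inhibitor. The proliferative IC50 is taken from concentration-response data, each value the mean of three biological replicates.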

JAR = assay: Antiproliferative activity against human JAR cells after 10 days; format: functional, cell-based; settings: 240 h; summary of the method: as §4
[2] = Antiproliferative activity against human KPL-1 cells after 10 days; format: functional, cell-based; settings: KPL-1, 240 h; summary of the method: as §4
HEC-1-A = assay: Antiproliferative activity against human HEC-1-A cells after 10 days; format: functional, cell-based; settings: 240 h; summary of the method: as §1
T98G = assay: Antiproliferative activity against human T98G cells after 10 days; format: functional, cell-based; settings: 240 h
[3] = Antiproliferative activity against human BC1 cells after 10 days; format: functional, cell-based; settings: BC1, 240 h; summary of the method: as §3
[4] = Antiproliferative activity against human SK-N-BE(2)-C cells after 10 days; format: functional, cell-based; settings: 240 h
COLO 201 = assay: Antiproliferative activity against human COLO201 cells after 10 days; format: functional, cell-based; settings: COLO 201, 240 h; summary of the method: as §1
BXPC-3 = assay: Antiproliferative activity against human BXPC-3 cells after 10 days; format: functional, cell-based; settings: BXPC-3, 240 h; summary of the method: as §3
NCI-H295R = assay: Antiproliferative activity against human NCI-H295R cells after 10 days; format: functional, cell-based; settings: 240 h; summary of the method: as §4
LS-1034 = assay: Antiproliferative activity against human LS1034 cells after 10 days; format: functional, cell-based; settings: LS-1034, 240 h; summary of the method: as §4
MIA PaCa-2 = assay: Antiproliferative activity against human Mia PaCa-2 cells after 10 days; format: functional, cell-based; settings: MIA PaCa-2, 240 h; summary of the method: as §4
[5] = Antiproliferative activity against human TE 381.T cells after 10 days; format: functional, cell-based; settings: 240 h
HuCCT-1 = assay: Antiproliferative activity against human HuCCT-1 cells after 10 days; format: functional, cell-based; settings: HuCCT-1, 240 h; summary of the method: as §1
Capan-2 = assay: Antiproliferative activity against human Capan2 cells after 10 days; format: functional, cell-based; settings: Capan-2, 240 h; summary of the method: as §1
SW 954 = assay: Antiproliferative activity against human SW 954 cells after 10 days; format: functional, cell-based; settings: SW 954, 240 h
Y79 = assay: Antiproliferative activity against human Y79 cells after 10 days; format: functional, cell-based; settings: Y79, 240 h
SW-403 = assay: Antiproliferative activity against human SW403 cells after 10 days; format: functional, cell-based; settings: SW-403, 240 h
SK-MEL3 = assay: Antiproliferative activity against human SK-MEL3 cells after 10 days; format: functional, cell-based; settings: SK-MEL3, 240 h
BHT-101 = assay: Antiproliferative activity against human BHT-101 cells after 10 days; format: functional, cell-based; settings: BHT-101, 240 h; summary of the method: as §3
Daudi = assay: Antiproliferative activity against human Daudi cells after 10 days; format: functional, cell-based; settings: 240 h; summary of the method: as §1
NCI-H441 = assay: Antiproliferative activity against human NCI-H441 cells after 10 days; format: functional, cell-based; settings: NCI-H441, 240 h; summary of the method: as §4
Hs746T = assay: Antiproliferative activity against human Hs746T cells after 10 days; format: functional, cell-based; settings: 240 h; summary of the method: as §1
ARH-77 = assay: Antiproliferative activity against human ARH-77 cells after 10 days; format: functional, cell-based; settings: ARH-77, 240 h; summary of the method: as §3
BT-549 = assay: Antiproliferative activity against human BT-549 cells after 10 days; format: functional, cell-based; settings: BT-549, 240 h; summary of the method: as §3
NCI-H520 = assay: Antiproliferative activity against human NCI-H520 cells after 10 days; format: functional, cell-based; settings: NCI-H520, 240 h; summary of the method: as §4
THP-1 = assay: Antiproliferative activity against human THP-1 cells after 10 days; format: functional, cell-based; settings: THP-1, 240 h
COLO-320-HSR = assay: Antiproliferative activity against human COLO 320HSR cells after 10 days; format: functional, cell-based; settings: 240 h; summary of the method: as §3
MDA-MB-453 = assay: Antiproliferative activity against human MDA-MB-453 cells after 10 days; format: functional, cell-based; settings: MDA-MB-453, 240 h; summary of the method: as §2
OVCAR-3 = assay: Antiproliferative activity against human OVCAR-3 cells after 10 days; format: functional, cell-based; settings: OVCAR-3, 240 h; summary of the method: as §4
SW1417 = assay: Antiproliferative activity against human SW1417 cells after 10 days; format: functional, cell-based; settings: SW1417, 240 h
Hs 695T = assay: Antiproliferative activity against human Hs 695T cells after 10 days; format: functional, cell-based; settings: 240 h; summary of the method: as §1
[6] = system: KATO III stomach cancer cell line; assay: Antiproliferative activity against human KATO III cells after 10 days; format: functional, cell-based; settings: 240 h; summary of the method: as §4
A-431 = assay: Antiproliferative activity against human A-431 cells after 10 days; format: functional, cell-based; settings: A-431, 240 h; summary of the method: as §3
NCI-H69 = assay: Antiproliferative activity against human NCI-H69 cells after 10 days; format: functional, cell-based; settings: NCI-H69, 240 h; summary of the method: as §4
MDA-MB-436 = assay: Antiproliferative activity against human MDA-MB-436 cells after 10 days; format: functional, cell-based; settings: MDA-MB-436, 240 h; summary of the method: as §4
ES-2 = assay: Antiproliferative activity against human ES2 cells after 10 days; format: functional, cell-based; settings: ES-2, 240 h; summary of the method: as §1
Caov-3 cell line = assay: Antiproliferative activity against human Caov-3 cells after 10 days; format: functional, cell-based; settings: Caov-3, 240 h; summary of the method: as §1

Measured: IC50

O=C(NC1CN(Cc2cnn(Cc3ccccc3)c2)C1)c1cn(C2CC2)nn1
> 10 µM: all assays above
